The values that follow come from PubChem BioAssay AID489030 (Sanford-Burnham Center for Chemical Genomics, 2010).

SMILES strings stand for the structures. About 2,400 (0.73%) of roughly 330,000 compounds were called active. The sample holds actives, similar compounds and a random draw of the others, so the mix is not that of the screen. A number with no mark means an inactive call. The calls were made as follows: active = inhibition of at least 40% at 20 µM; inactive = the rest.

In this assay the target is Apoptotic protease-activating factor 1 (Homo sapiens) (UniProt O14727). Description: inhibitors of human Apaf-1 apoptosome, primary screen, biochemical, DEVD-Rh110 fluorescence, uHTS (AID 489030).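 Also: plate controls were DMSO wells for no effect and DEVD-CHO caspase inhibitor wells for full effect.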 The note with it: reconstituted apoptosome caspase-3 activity, at 20 µM, active compounds read high. A digest of the protocol: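 Material: reconstituted apoptosome with Apaf-1, cytochrome c, caspase-9, procaspase-3, dATP; medium: pH 7.5 Hepes buffer with CHAPS, BSA, DTT; also added: cytochrome c and DEVD-Rh110 substrate; timing: 30 min plus 50 min, RT; signal: Rh110 fluorescence intensity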
Chain of Apoptotic protease-activating factor 1 (Homo sapiens) (O14727 whole entry, looked up): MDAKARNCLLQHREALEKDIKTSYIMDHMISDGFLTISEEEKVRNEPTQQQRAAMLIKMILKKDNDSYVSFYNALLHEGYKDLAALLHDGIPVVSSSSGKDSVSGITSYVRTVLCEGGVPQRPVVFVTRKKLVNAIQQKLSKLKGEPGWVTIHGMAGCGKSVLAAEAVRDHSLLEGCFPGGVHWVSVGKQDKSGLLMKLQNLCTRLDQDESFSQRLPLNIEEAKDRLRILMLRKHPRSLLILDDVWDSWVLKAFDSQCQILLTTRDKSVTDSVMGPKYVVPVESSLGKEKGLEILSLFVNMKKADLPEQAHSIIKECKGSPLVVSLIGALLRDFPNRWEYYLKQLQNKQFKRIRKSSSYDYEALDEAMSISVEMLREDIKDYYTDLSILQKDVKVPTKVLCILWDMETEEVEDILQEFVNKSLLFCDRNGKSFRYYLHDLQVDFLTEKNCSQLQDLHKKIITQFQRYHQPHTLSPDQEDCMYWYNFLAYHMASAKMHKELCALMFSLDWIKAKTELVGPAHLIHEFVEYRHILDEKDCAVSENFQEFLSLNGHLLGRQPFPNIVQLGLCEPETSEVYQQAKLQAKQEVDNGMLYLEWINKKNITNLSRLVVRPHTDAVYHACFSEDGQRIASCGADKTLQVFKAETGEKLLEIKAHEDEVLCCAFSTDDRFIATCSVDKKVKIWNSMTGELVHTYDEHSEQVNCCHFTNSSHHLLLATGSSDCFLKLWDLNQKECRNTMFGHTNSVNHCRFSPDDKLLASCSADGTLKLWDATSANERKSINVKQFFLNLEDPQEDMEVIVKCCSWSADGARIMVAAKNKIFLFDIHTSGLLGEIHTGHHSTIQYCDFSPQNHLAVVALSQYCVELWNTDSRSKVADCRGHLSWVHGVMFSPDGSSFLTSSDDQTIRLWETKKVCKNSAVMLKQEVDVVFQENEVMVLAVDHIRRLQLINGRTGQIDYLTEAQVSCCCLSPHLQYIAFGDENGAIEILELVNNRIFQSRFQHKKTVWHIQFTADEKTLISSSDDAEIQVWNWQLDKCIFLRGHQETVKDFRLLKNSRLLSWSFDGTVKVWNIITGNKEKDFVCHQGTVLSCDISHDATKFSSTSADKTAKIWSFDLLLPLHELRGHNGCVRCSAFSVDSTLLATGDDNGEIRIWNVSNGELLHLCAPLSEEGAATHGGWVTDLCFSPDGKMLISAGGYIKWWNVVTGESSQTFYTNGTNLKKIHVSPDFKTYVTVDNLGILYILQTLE
By inhibition is commonly meant the relative decrease from the control value, in per cent. For `O=c1cc(CN2CCN(S(=O)(=O)/C=C/c3ccccc3)CC2)c2ccc(O)cc2o1`, the inhibition was 21.6%.

Turning to `O=S(=O)(c1cccc(C(F)(F)F)c1)N1CCN(c2cnccn2)CC1`, the inhibition was -23.4%.

`CC(=O)c1ccc(NC(=O)CSc2nc3ccccc3c(=O)n2CCCN2CCOCC2)cc1`: the inhibition was 2.62%.

Turning to `CC(C)[C@@H](NC(=O)OC(C)(C)C)C(=O)NCC1CCC(C(=O)N[C@@H](Cc2ccccc2)C(=O)O)CC1` (stereo partly drawn), the inhibition is 2.34%.

`Cc1nnc(Sc2nc3c(c(=O)[nH]c(=O)n3C)n2Cc2ccccc2)s1`: the inhibition was 21%.

`CC(C)c1ccccc1OCC(O)CN(CC(O)COc1cccc2ccccc12)C(C)C` (stereo not drawn): the inhibition was 57.3% (active).

`CCC(CO)Oc1cc(NCc2ccccc2)c2ncn(C3CCCC3)c2c1` (stereo not drawn): the inhibition was 32.6%.

Consider `COc1ccc(-c2cc(C(=O)N/N=C/c3cccnc3)c3ccccc3n2)c(OC)c1`, for which the inhibition is 4.65%.

Regarding `CCCC[C@@H]1CN=C(N)N1CCCC`, the inhibition is 8.23%.

`O=S(=O)(Nc1ccc(O)c2ccccc12)c1ccc(OC(F)(F)F)cc1`: the inhibition is 60.9% (active).

On to `CC1=NN(c2ccc(Cl)c(C(=O)O)c2)C(=O)/C1=C/c1ccc(-c2ccccc2[N+](=O)[O-])o1`, for which the inhibition was 42.9% (active).

Take `CC1COc2ccccc2N1S(=O)(=O)c1ccccc1` (stereo not drawn): the inhibition is 11.7%.

In the case of `CC(=O)N1N=C(c2ccncc2)OC1(Cc1ccccc1)Cc1ccccc1`, the inhibition is 3.9%.

With `Cc1ccc2nc(N3CCN(C(=O)c4ccco4)CC3)sc2c1`, the inhibition is 41.9% (active).

With `CCOCCCNS(=O)(=O)Cc1ccccc1`, the inhibition was 5.85%.

On to `CC1CN(C(=S)Nc2cccc(F)c2)CC(C)O1` (stereo not drawn), for which the inhibition is -7.38%.

Take `c1ccc(-n2nc3ccccc3n2)cc1`: the inhibition was 2.62%.

On to `CCC(CO)Oc1cc(NC(=O)c2ccc(Cl)cc2)c2ncn(C(C)C)c2c1` (stereo not drawn), for which the inhibition was 11.6%.

Regarding `CC(=O)OC(COc1ccc(F)cc1)Cn1cnc2ccccc21` (stereo not drawn), the inhibition is 17.3%.

Regarding `CCOc1ccc(N2CC(C(=O)NCc3ccccn3)CC2=O)cc1` (stereo not drawn), the inhibition is 1.44%.

Regarding `Cc1ccc2nc(N3C(=O)C(O)=C(C(=O)c4ccco4)C3c3cccc(O)c3)sc2c1` (stereo not drawn), the inhibition was 9.5%.

Consider `O=C1CCCCC1C(=O)c1ccccc1` (stereo not drawn), for which the inhibition is -20%.

Take `CCc1cc(C(=O)OC)c(NC(=O)CC2Sc3ccc(C(F)(F)F)cc3NC2=O)s1` (stereo not drawn): the inhibition is 22.8%.

For `COc1cc(OC)cc(-c2sc3ccc(OC)cc3c2-c2ccc3cc[nH]c3c2)c1`, the inhibition is 7.8%.

In the case of `O=C(CCCN1CCc2[nH]c3ccc(F)cc3c2C1)c1ccc(F)cc1`, the inhibition is 65% (active).

Consider `COC(=O)Cc1csc(/N=C/c2c(O)n(-c3cccc(C(F)(F)F)c3)c(=O)c3ccccc23)n1`, for which the inhibition is -1.6%.

Regarding `CC[C@]1(C(=O)OC)[C@H]2C(=O)N(Cc3ccccc3)C(=O)[C@H]2[C@H]2CN=C(SCc3ccccc3)N21`, the inhibition was 25.2%.

On to `ON=C1/C(=N\O)CC2(C/C1=N/O)OCCO2`, for which the inhibition is -16%.
